{"source": "paper PMC8600646", "about": "(ACS Omega, 2021)", "key": {"Cyclic voltammetry": {"experiment": "Cyclic voltammetry", "assay_type": "physicochemical", "settings": "for Dred (CV): 1 mM; for Dox (CV): oxidized species", "in_short": "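Three-electrode cell: 3 mm glassy carbon working electrode (0.0707 cm2), Ag/AgCl in 3 M KCl reference, Pt wire counter. Electrode polished with 0.05 μm alumina and rinsed with water and methanol. Nitroxide starts at 1 mM; hydrotrope electrolytes readjusted to pH 7.0 (HCl) or, for the disulfonate, to about 0 (H2SO4). Triplicate CVs at 0.001–1 V/s, three cycles per rate.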"}, "[1]": {"experiment": "Linear sweep voltammetry with rotating disk electrode", "assay_type": "physicochemical", "settings": "for Dox (LSV): oxidized species"}, "[2]": {"experiment": "Electrochemical impedance spectroscopy", "assay_type": "physicochemical", "in_short": "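Glassy carbon rotating disk (5 mm; 0.196 cm2) with Ag/AgCl reference and Pt wire counter; polished as for CV. Solutions hold 1 mM reduced radical plus 1 mM oxidised form, made by bulk electrolysis at 0.75 V vs Ag/AgCl for 5–10 h. Run at open-circuit potential, 2500 rpm, 10 mV amplitude, 0.5–100000 Hz. Rct comes from a Nyquist fit, then j0, then k0 assuming α = 0.5.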"}, "[3]": {"experiment": "Hydraulic radius calculated with the Stokes-Einstein equation", "assay_type": "physicochemical", "settings": "from Dred CV, 298K", "in_short": "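Stokes–Einstein estimate that uses Dred from the CV fits, the measured solution viscosity and T = 298 K. Viscosities come from a concentric-cylinder rotational rheometer (KCl-based solutions) or a calibrated Ubbelohde glass viscometer (1 M H2SO4 and 15 wt % proline).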"}, "[4]": {"settings": "cited from earlier work; for Dred, previously reported: aqueous solution"}, "[5]": {"settings": "cited from earlier work"}, "[6]": {"experiment": "Viscosity measurements of hydrotrope solutions", "assay_type": "physicochemical", "settings": "20 wt % hydrotrope in 1 M KCl, rotational rheometer", "in_short": "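Rotational rheometer with concentric cylinder geometry over shear rates of 10 to 100/s. Solutions tested: 1 M KCl, 20 wt % NaXS and 20 wt % NapTS.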"}, "[7]": {"settings": "for 3,4-dimethylbenzenesulfonate; cited from earlier work"}}, "note": "Several values for one entry are separate records, joined by “and”; a condition that tells them apart may be missing. Equal values may be shown once. Read-outs that look alike come from different tables or passages of the source."}
{"molecule": "CC1(C)CC(O)CC(C)(C)N1[O]", "note": "[4-OH-TEMPO, 4-OH-TEMPO free radical]", "values": [{"measurement": "formal reduction potential E0'", "setting": "Cyclic voltammetry; 1 M KCl, no hydrotrope", "result": "0.59 ± 0.00 V vs Ag/AgCl and 0.59 V vs Ag/AgCl"}, {"measurement": "Dred (CV)", "setting": "Cyclic voltammetry; 1 M KCl, no hydrotrope", "result": "7.00 ± 0.24 × 10^–6 cm^2/s"}, {"measurement": "standard rate constant k0 (CV)", "setting": "Cyclic voltammetry; 1 M KCl, no hydrotrope, glassy carbon electrode", "result": "0.35 ± 0.14", "unit": "cm/s"}, {"measurement": "standard rate constant k0 (CV)", "setting": "Cyclic voltammetry; 20 wt % NaXS in 1 M KCl", "result": "0.48 ± 0.19", "unit": "cm/s"}, {"measurement": "Dred (CV)", "setting": "Cyclic voltammetry; 20 wt % NaXS in 1 M KCl", "result": "3.33 ± 0.04 × 10^–6 cm^2/s"}, {"measurement": "formal reduction potential E0'", "setting": "Cyclic voltammetry; 20 wt % NaXS in 1 M KCl, vs Ag/AgCl", "result": "0.59 ± 0.01", "unit": "V"}, {"measurement": "standard rate constant k0 (CV)", "setting": "Cyclic voltammetry; 20 wt % NapTS in 1 M KCl", "result": "0.95 ± 0.07", "unit": "cm/s"}, {"measurement": "Dred (CV)", "setting": "Cyclic voltammetry; 20 wt % NapTS in 1 M KCl", "result": "4.27 ± 0.14 × 10^–6 cm^2/s"}, {"measurement": "formal reduction potential E0'", "setting": "Cyclic voltammetry; 20 wt % NapTS in 1 M KCl, vs Ag/AgCl", "result": "0.59 ± 0.00", "unit": "V"}, {"measurement": "standard rate constant k0 (CV)", "setting": "Cyclic voltammetry; 20 wt % urea in 1 M KCl", "result": "0.78 ± 0.16", "unit": "cm/s"}, {"measurement": "Dred (CV)", "setting": "Cyclic voltammetry; 20 wt % urea in 1 M KCl", "result": "5.90 ± 0.07 × 10^–6 cm^2/s"}, {"measurement": "formal reduction potential E0'", "setting": "Cyclic voltammetry; 20 wt % urea in 1 M KCl, vs Ag/AgCl", "result": "0.59 ± 0.00", "unit": "V"}, {"measurement": "Dox (CV)", "setting": "Cyclic voltammetry; 1 M KCl, no hydrotrope", "result": "6.82 ± 0.32 × 10^–6 cm^2/s"}, {"measurement": "Dox (CV)", "setting": "Cyclic voltammetry; 20 wt % NaXS in 1 M KCl", "result": "3.50 ± 0.11 × 10^–6 cm^2/s"}, {"measurement": "Dox (CV)", "setting": "Cyclic voltammetry; 20 wt % NapTS in 1 M KCl", "result": "4.92 ± 0.15 × 10^–6 cm^2/s"}, {"measurement": "Dox (CV)", "setting": "Cyclic voltammetry; 20 wt % urea in 1 M KCl", "result": "5.55 ± 0.12 × 10^–6 cm^2/s"}, {"measurement": "Dred (LSV)", "setting": "[1]; 1 M KCl, no hydrotrope", "result": "10.53 × 10^–6 cm^2/s"}, {"measurement": "standard rate constant k0 (LSV)", "setting": "[1]; 1 M KCl, no hydrotrope", "result": "0.09 ± 0.07", "unit": "cm/s"}, {"measurement": "Dred (LSV)", "setting": "[1]; 20 wt % NaXS in 1 M KCl", "result": "6.63 × 10^–6 cm^2/s"}, {"measurement": "standard rate constant k0 (LSV)", "setting": "[1]; 20 wt % NaXS in 1 M KCl", "result": "0.12 ± 0.11", "unit": "cm/s"}, {"measurement": "Dred (LSV)", "setting": "[1]; 20 wt % NapTS in 1 M KCl", "result": "8.53 × 10^–6 cm^2/s"}, {"measurement": "standard rate constant k0 (LSV)", "setting": "[1]; 20 wt % NapTS in 1 M KCl", "result": "0.32 ± 0.33", "unit": "cm/s"}, {"measurement": "Dox (LSV)", "setting": "[1]; 1 M KCl, no hydrotrope", "result": "6.03 × 10^–6 cm^2/s"}, {"measurement": "Dox (LSV)", "setting": "[1]; 20 wt % NaXS in 1 M KCl", "result": "3.76 × 10^–6 cm^2/s"}, {"measurement": "Dox (LSV)", "setting": "[1]; 20 wt % NapTS in 1 M KCl", "result": "4.40 × 10^–6 cm^2/s"}, {"measurement": "standard rate constant k0 (EIS)", "setting": "[2]; 1 M KCl, no hydrotrope", "result": "0.08 ± 0.00", "unit": "cm/s"}, {"measurement": "standard rate constant k0 (EIS)", "setting": "[2]; 20 wt % NaXS in 1 M KCl", "result": "0.29 ± 0.11", "unit": "cm/s"}, {"measurement": "standard rate constant k0 (EIS)", "setting": "[2]; 20 wt % NapTS in 1 M KCl", "result": "0.12 ± 0.01", "unit": "cm/s"}, {"measurement": "hydraulic radius", "setting": "[3]; 20 wt % NaXS", "result": 3.7, "unit": "Å"}, {"measurement": "hydraulic radius", "setting": "[3]; 20 wt % NapTS", "result": 2.7, "unit": "Å"}, {"measurement": "hydraulic radius", "setting": "[3]; no hydrotrope (1 M KCl)", "result": 3.3, "unit": "Å"}, {"measurement": "Dred, previously reported", "setting": "[4]; ref 11", "result": "29.5 × 10^–6 cm^2/s"}, {"measurement": "Dred, previously reported", "setting": "[4]; ref 42", "result": "7.7 × 10^–6 cm^2/s"}, {"measurement": "formal reduction potential E0'", "setting": "[4]; circumneutral pH", "result": 0.59, "unit": "V vs Ag/AgCl"}]}
{"molecule": "Cc1cc2nc3c(=O)[nH]c(=O)nc-3n(C[C@H](O)[C@H](O)[C@H](O)COP(=O)(O)O)c2cc1C", "note": "[FMN, riboflavin-5′-monophosphate]", "values": [{"measurement": "aqueous solubility", "setting": "[5]; 1.0 M KOH, no hydrotrope", "result": 0.1, "unit": "M"}]}
{"molecule": "sodium xylenesulfonate [NaXS]", "values": [{"measurement": "viscosity of solution", "setting": "[6]", "result": "1.8 × 10^–3 Pa·s"}, {"measurement": "pKA", "setting": "[7]", "result": 10.36}]}
{"molecule": "Oc1ccc(O)cc1", "note": "[hydroquinone, benzene-1,4-diol, reference compound]", "values": [{"measurement": "solubility", "setting": "[5]; deionized water, 4.0 M urea", "result": 1.5, "unit": "M"}]}
